From ChEMBL document CHEMBL1154353, “Stereoselective behavior of the functional diltiazem analogue 1-[(4-chlorophenyl)sulfonyl]-2-(2-thienyl)pyrrolidine, a new L-type calcium channel blocker” (J Med Chem, 2009)

How the values were obtained:
[1] = Negative inotropic activity in guinea pig left atrium assessed as decrease in atrial tension; format: functional, tissue-based; conditions: Cavia porcellus, Cardiac atrium
Procedure, shortened: (§1)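 Isolated guinea pig left atria paced at 1 Hz (0.6-0.8 ms pulses, about 50% threshold voltage) in PSS at 35 °C, pH 7.4, gassed 95% O2-5% CO2. Isometric tension recorded after 45-60 min stabilization. Cumulative concentrations 0.1-100 μM, DMSO ≤0.3%. Reported as % decrease in developed tension vs control (n = 4-6). EC50 by Probit analysis (n = 6-8), not calculated when maximum effect was <50%.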

Ileum [2] = test: Muscle relaxant activity in 80 mM K+-depolarized guinea pig ileum longitudinal smooth muscle assessed as inhibition of calcium-induced contraction; format: functional, tissue-based; conditions: Cavia porcellus
Procedure, shortened: (§2)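 Guinea pig ileum longitudinal smooth muscle, 2 cm segments under 300-400 mg resting tension. Isometric recording in PSS, washed every 20 min for 1 h, then depolarized with 80 mM K+. Compounds added cumulatively in DMSO. Reported as % inhibition of calcium-induced contraction. IC50 from log concentration-response curves by Probit analysis.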

[3] = Negative inotropic activity in guinea pig left atrium assessed as decrease in atrial tension at 100 uM relative to control; format: functional, Cavia porcellus, Cardiac atrium; design: scale not given: the % may be the effect or the level left; procedure, shortened: as §1
Ileum [4] = test: Muscle relaxant activity in 80 mM K+-depolarized guinea pig ileum longitudinal smooth muscle assessed as inhibition of calcium-induced contraction at 5 uM; format: functional, Cavia porcellus; procedure, shortened: as §2
[5] = Negative chronotropic activity in guinea pig right atrium assessed as decrease in atrial rate at 50 uM relative to control; format: functional, Cavia porcellus, Cardiac atrium; design: scale not given: the % may be the effect or the level left
Procedure, shortened: (§3)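 Spontaneously beating guinea pig right atria in PSS at 35 °C, pH 7.4, 95% O2-5% CO2, pretreatment rate 170-195 beats/min. Cumulative concentrations 0.1-100 μM, each added at steady state, DMSO ≤0.3%. Reported as % decrease in atrial rate vs control, n = 6-8.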

Aorta [6] = test: Vasorelaxant activity in 80 mM K+-depolarized guinea pig thoracic aortic strip assessed as inhibition of calcium-induced contraction at 100 uM; format: functional, Cavia porcellus
Procedure, shortened: (§4)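 Helicoidal guinea pig aortic strips in PSS at 35 °C, contracted with 80 mM KCl (equimolar substitution for Na+), plateau reached in about 45 min. Cumulative concentrations 0.1-500 μM in DMSO vehicle. Reported as % inhibition of contraction. IC50 by Probit analysis from log concentration-response curves (n = 6-8), not calculated when maximum effect was <50%.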

[7] = molecular target: T1, Voltage-gated L-type calcium channel (Rattus norvegicus, UniProt P22002+Q02485+P27732); test: Blockade of L-type calcium channel in Wistar rat tail artery smooth muscle cells assessed as inhibition of peak L-type barium current by whole cell patch clamp method
Ileum [8] = test: Muscle relaxant activity in 80 mM K+-depolarized guinea pig ileum longitudinal smooth muscle assessed as inhibition of calcium-induced contraction at 10 uM; format: functional, Cavia porcellus; procedure, shortened: as §2
Aorta [9] = test: Vasorelaxant activity in 80 mM K+-depolarized guinea pig thoracic aortic strip assessed as inhibition of calcium-induced contraction; format: functional, tissue-based; conditions: Cavia porcellus; procedure, shortened: as §4
[10] = Negative inotropic activity in guinea pig left atrium assessed as decrease in atrial tension at 10 uM relative to control; format: functional, Cavia porcellus, Cardiac atrium; design: scale not given: the % may be the effect or the level left; procedure, shortened: as §1
[11] = Negative chronotropic activity in guinea pig right atrium assessed as decrease in atrial rate at 100 uM relative to control; format: functional, Cavia porcellus, Cardiac atrium; design: scale not given: the % may be the effect or the level left; procedure, shortened: as §3
Aorta [12] = test: Ratio of compound IC50 to diltiazem IC50 for vasorelaxant activity in 80 mM K+-depolarized guinea pig thoracic aortic strip; format: functional, Cavia porcellus
[13] = molecular target: T1, Voltage-gated L-type calcium channel; test: Displacement of [3H]diltiazem from […] binding site of L-type calcium channel in Wistar rat cardiomyocytes by liquid scintillation counting; format: cell-based
Procedure, shortened: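 Thawed rat cardiomyocytes (200 μg), isolated by collagenase/dispase perfusion and pooled from at least two animals. Incubated with 5 nM [3H]diltiazem and unlabeled ligand (0.1 nM to 100 μM) in 50 mM Tris pH 7.4, 25 °C, 90 min. Reaction stopped by filtration through PEI-soaked GF/B filters, then scintillation counting. Nonspecific binding defined with 100 μM diltiazem. Run in triplicate; sigmoidal fit of % specific binding.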

[14] = Ratio of diltiazem EC50 to compound EC50 for negative inotropic activity in guinea pig left atrium; format: functional, Cavia porcellus, Cardiac atrium

**Q.** With O=S(=O)(c1ccc(Cl)cc1)N1CCC[C@@H]1c1cccs1 as the compound, how does the EC50 [1] read?
**A.** 230 nM

**Q.** What about the IC50 (Ileum [2]) of the same compound?
**A.** 1070 nM

**Q.** What about the Activity [3] of the same compound?
**A.** 98%

**Q.** What about the “inhibition (INH)” value (Ileum [4]) of the same compound?
**A.** 94%

**Q.** What about the Activity [5] of the same compound?
**A.** 10%

**Q.** What about the “inhibition (INH)” value (Aorta [6]) of the same compound?
**A.** 24%

**Q.** What about the IC50 [7] of the same compound?
**A.** 27100 nM

**Q.** For COc1ccc([C@@H]2Sc3ccccc3N(CCN(C)C)C(=O)[C@@H]2OC(C)=O)cc1 [DILTIAZEM], which EC50 [1] is on record?
**A.** 790 nM

**Q.** What about the “inhibition (INH)” value (Ileum [8]) of the same compound?
**A.** 98%

**Q.** And the IC50 (Aorta [9])?
**A.** 2600 nM

**Q.** What about the “inhibition (INH)” value (Aorta [6]) of the same compound?
**A.** 88%

**Q.** For O=S(=O)(c1ccc(Cl)cc1)N1CCC[C@H]1c1cccs1, which EC50 [1] is on record?
**A.** 450 nM

**Q.** And the Activity [10]?
**A.** 96%

**Q.** What about the IC50 (Ileum [2]) of the same compound?
**A.** 2060 nM

**Q.** And the IC50 (Aorta [9])?
**A.** 5160 nM

**Q.** What about the “inhibition (INH)” value (Ileum [4]) of the same compound?
**A.** 69%

**Q.** And the Activity [5]?
**A.** 7%

**Q.** And the “inhibition (INH)” value (Aorta [6])?
**A.** 83%

**Q.** What about the IC50 [7] of the same compound?
**A.** 22200 nM

**Q.** For CCO[C@@]1(c2ccc(Br)cc2)SC=C(C)n2c1noc2=O, which EC50 [1] is on record?
**A.** 70 nM

**Q.** What about the Activity [11] of the same compound?
**A.** 16%

**Q.** What about the “inhibition (INH)” value (Ileum [8]) of the same compound?
**A.** 3%

**Q.** What about the “inhibition (INH)” value (Aorta [6]) of the same compound?
**A.** 11%

**Q.** With C=CCN(c1ccccc1)S(=O)(=O)c1ccc(Cl)cc1 as the compound, how does the Activity [11] read?
**A.** 5%

**Q.** What about the “inhibition (INH)” value (Ileum [8]) of the same compound?
**A.** 83%

**Q.** And the IC50 (Ileum [2])?
**A.** 4320 nM

**Q.** And the IC50 (Aorta [9])?
**A.** 17700 nM

**Q.** And the “Ratio IC50” value (Aorta [12])?
**A.** 6.8

**Q.** What about the “inhibition (INH)” value [13] of the same compound?
**A.** Dose-dependent effect

**Q.** What about the “Ratio EC50” value [14] of the same compound?
**A.** 2.5

**Q.** What about the “inhibition (INH)” value (Aorta [6]) of the same compound?
**A.** 54%

**Q.** With CSC1=NCCCN1S(=O)(=O)c1ccc(Cl)cc1 as the compound, how does the Activity [11] read?
**A.** 5%

**Q.** What about the “inhibition (INH)” value (Ileum [8]) of the same compound?
**A.** 83%

**Q.** What about the IC50 (Ileum [2]) of the same compound?
**A.** 14800 nM

**Q.** What about the “Ratio IC50” value (Aorta [12]) of the same compound?
**A.** 9.7

**Q.** What about the “inhibition (INH)” value (Aorta [6]) of the same compound?
**A.** 57%

**Q.** For O=S(=O)(c1ccc(Cl)cc1)N1CCCC1c1cccs1 (racemic), which Activity [11] is on record?
**A.** 4%

**Q.** And the “inhibition (INH)” value (Ileum [8])?
**A.** 90%

**Q.** What about the IC50 (Ileum [2]) of the same compound?
**A.** 1180 nM

**Q.** What about the “inhibition (INH)” value (Ileum [4]) of the same compound?
**A.** 90%

**Q.** What about the “Ratio IC50” value (Aorta [12]) of the same compound?
**A.** 2.2

**Q.** And the “Ratio EC50” value [14]?
**A.** 2.5

**Q.** What about the Activity [5] of the same compound?
**A.** 4%

**Q.** What about the “inhibition (INH)” value (Aorta [6]) of the same compound?
**A.** 74%

**Q.** And the IC50 [7]?
**A.** 23500 nM

**Q.** What about the “inhibition (INH)” value ([7]; rat) of the same compound?
**A.** Dose-dependent effect
